KCNQ1 act = human KCNQ1 channel potentiation or activation | B-score at 10 µM | AID 2648 | CHO-K1 KCNQ1, thallium flux FluxOR fluorescence; stronger effect = higher value | actives 0.35% (n = 310,000);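 active means fluorescence ratio B-score, a plate-corrected score, at least three library SD, with initial intensity B-score within 5 SD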
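System: CHO-K1 cells stably expressing KCNQ1 / Medium: assay buffer for compound exposure, DMSO matched across wells / Reagent: thallium- and potassium-containing depolarizing buffer / Compound: one concentration, matched DMSO / Incubation: 20 min compound pretreatment at room temperature / Measured by: kinetic FluxOR fluorescence, 10 s baseline plus 110 s post-stimulus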
Mot1-301 SUMO = SUMOylation pathway inhibition by Mot1-301 growth rescue; S. cerevisiae Mot1-301 growth rescue, ATP luminescence, 38.5C; percent above DMSO median, 100 means doubled; growth rescue, % at 18.8 µM; actives 1% (n = 320,000); AID 2716;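 active means every valid replicate shows activation above 250% relative to neutral control wells; inactive means the rest, any valid replicate at or below 250%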;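 further: OY570 slx delta 5 strain wells were the positive control but not used for scaling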
Cl transport mod = KCC2 (human) Cl- transport modulation | AID 1456 | Q9H2X9 | B-score of Tl+ flux slope (higher = more flux/activation; lower = inhibition) at 10 µM | actives 2.2% (n = 190,000) | KCC2 cells, thallium flux FluoZin-2 fluorescence;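 active means thallium flux slope and its plate-corrected score both differing from the plate sample mean at a set confidence after two filtering rounds, in either direction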;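 further: slope of fluorescence scaled to starting intensity during 10 to 20 s after thallium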
AI-2 QS modul = modulates the Vibrio harveyi AI-2 quorum sensing system. actives 0.4% (n = 300,000). AID 2094. Vibrio harveyi JMH597 AI-2 luminescence/OD600 ratio, 9 h; stronger effect = lower value; strain lacks LuxN and CqsS sensors; 0 = neutral-control median. activity change, % at 7.5 µM; in the data active means activity change below about -75%, passing the limit was not always enough; inconclusive means no clear call, values can overlap the other calls;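 further: luminescence divided by OD600 gain over 9 h not by final OD600 alone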
KCNQ1 inh = blocks the human KCNQ1 potassium channel | actives 1.3% (n = 310,000) | P51787 | AID 2642 | CHO-K1 KCNQ1, FluxOR thallium flux fluorescence; stronger effect = higher value | B-score at 10 µM;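 active means compounds whose thallium flux B-score, printed positive for inhibition, exceeds three library SD while starting fluorescence stays within three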;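 further: channel opened by potassium depolarization with thallium stimulus after 20 min compound exposure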
hERG protect = hERG (human) protection from proarrhythmic block | Q12809 | CHO-hERG, FluxOR thallium flux, dofetilide IC70 present | activation (rescue from dofetilide block), less the hit threshold, % at 10 µM | actives 0.51% (n = 310,000) | AID 1511;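 active means activation above the mean of controls blocked by dofetilide plus 5 SD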;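 further: thallium influx through hERG after potassium depolarization seen as dye fluorescence rise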
Target sequence (Q12809 whole entry, looked up): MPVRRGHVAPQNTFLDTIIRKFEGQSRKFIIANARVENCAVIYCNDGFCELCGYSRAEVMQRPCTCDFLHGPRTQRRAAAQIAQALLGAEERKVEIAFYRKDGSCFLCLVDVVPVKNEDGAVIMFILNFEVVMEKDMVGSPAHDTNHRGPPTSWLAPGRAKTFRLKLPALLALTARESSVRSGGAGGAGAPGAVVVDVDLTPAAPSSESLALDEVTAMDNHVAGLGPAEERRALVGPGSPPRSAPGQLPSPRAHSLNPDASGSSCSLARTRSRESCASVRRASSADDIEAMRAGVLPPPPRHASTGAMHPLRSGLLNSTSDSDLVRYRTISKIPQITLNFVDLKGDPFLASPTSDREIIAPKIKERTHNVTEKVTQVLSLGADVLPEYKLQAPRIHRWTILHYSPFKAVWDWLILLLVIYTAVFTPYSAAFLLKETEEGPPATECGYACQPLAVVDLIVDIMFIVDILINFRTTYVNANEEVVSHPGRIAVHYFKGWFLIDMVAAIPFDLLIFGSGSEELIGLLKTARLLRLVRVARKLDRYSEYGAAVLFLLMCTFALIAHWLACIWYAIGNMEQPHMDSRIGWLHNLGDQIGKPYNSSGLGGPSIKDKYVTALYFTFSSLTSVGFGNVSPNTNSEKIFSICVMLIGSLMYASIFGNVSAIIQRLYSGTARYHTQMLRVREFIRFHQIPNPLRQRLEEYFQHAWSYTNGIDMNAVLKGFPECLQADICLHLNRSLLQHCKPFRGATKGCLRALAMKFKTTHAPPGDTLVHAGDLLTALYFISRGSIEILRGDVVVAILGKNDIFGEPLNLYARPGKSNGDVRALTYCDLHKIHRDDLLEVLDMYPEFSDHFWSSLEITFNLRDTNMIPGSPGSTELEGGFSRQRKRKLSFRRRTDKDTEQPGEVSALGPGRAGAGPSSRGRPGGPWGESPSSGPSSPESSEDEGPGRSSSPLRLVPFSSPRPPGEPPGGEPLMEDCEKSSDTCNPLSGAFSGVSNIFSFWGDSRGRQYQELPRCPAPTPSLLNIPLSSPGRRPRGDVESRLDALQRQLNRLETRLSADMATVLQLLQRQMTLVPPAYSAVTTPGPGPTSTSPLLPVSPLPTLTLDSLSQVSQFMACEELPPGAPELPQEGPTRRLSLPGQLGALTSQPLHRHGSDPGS
KCC2 sec1 = KCC2 (human) modulation, secondary assay; shares compounds with Cl transport mod; HEK293-KCC2, thallium flux, FluoZin2 fluorescence; stronger effect = higher value; normalised thallium flux (F/F0 slope) at 10 µM; actives 15% (n = 3,700); AID 1713;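 active means thallium flux slope above the same plate's solvent-only control mean plus 3 SD; inconclusive means the two replicate wells disagree; inactive means no significant difference from solvent-only control wells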
KCC2 bumet counter = thallium flux despite bumetanide block in KCC2 cells, secondary assay 3; shares compounds with Cl transport mod; HEK293-KCC2 + bumetanide/ouabain, thallium flux FluoZin2; stronger effect = higher value; normalized thallium flux at 10 µM; actives 49% (n = 3,700); AID 1714;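 active means thallium entry rate above the same plate's blocked-transporter control wells by more than 3 SD; inconclusive means the two repeat wells disagree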;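 further: raw slope of fluorescence over initial fluorescence between 10 and 20 s after thallium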
KCC2 sec2 = KCC2 (human) modulation, second secondary assay. shares compounds with Cl transport mod. HEK293-KCC2, thallium flux FluoZin2 fluorescence; actives lie on both sides; F/F0 rise rate, 10–20 s post-thallium. normalized thallium flux at 10 µM. actives 23% (n = 3,700);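 active means thallium flux slope more than 3 SD above or below the plate's solvent-only control mean, mostly below; inconclusive means the two repeat wells disagreed; inactive means no significant shift from solvent-only controls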;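 further: raw slope with 0.1% DMSO as baseline and bumetanide as block control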
HEK counter1 = acts in parental HEK cells, KCC2 counter-screen. shares compounds with Cl transport mod. HEK293 parental cells, thallium flux FluoZin2, ouabain; baseline-ratio fluorescence slope, 10–20 s after thallium. thallium flux rate (normalised fluorescence) at 10 µM. actives 46% (n = 3,700). AID 1716;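 active means thallium flux rate significantly above the same plate's solvent-only control wells, beyond their mean plus 3 SD; inconclusive means the two replicate wells gave conflicting results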
KCC2 ouabain = modulates human KCC2 on retest with ouabain; shares compounds with Cl transport mod; HEK293-KCC2, thallium flux FluoZin2 fluorescence; bidirectional: low = inhibitor, high = activator; raw Tl+ flux slope (below DMSO = inhibition, above = activation) at 10 µM; actives 48% (n = 3,700); AID 1717;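 active means thallium flux slope beyond 3 SD from same-plate DMSO control mean in most replicates, usually higher, sometimes lower; inconclusive means repeat tests gave conflicting results; inactive means no significant difference from controls in most replicates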;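 further: slope of initial-normalized fluorescence between seconds 10 and 20 after thallium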
HEK counter2 = parental HEK flux effect, counter-screen 2. shares compounds with Cl transport mod. thallium flux slope at 10 µM. HEK293 parental, thallium flux FluoZin-2 fluorescence slope. actives 33% (n = 3,700);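 active means thallium flux slope above the same plate's solvent-control mean plus 3 SD in both duplicate wells; inconclusive means duplicate wells that disagreed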;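 further: run without ouabain in cells lacking the KCC2 cotransporter; slope of fluorescence scaled to its starting value between 10 and 20 s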
Active calls of the source: *; i = inactive; ? = inconclusive; . = no result given. Only some compounds are listed: those with a hit (about 4.2% of all), similar ones and a draw of the others.

SMILES	KCNQ1 act	Mot1-301 SUMO	Cl transport mod	AI-2 QS modul	KCNQ1 inh	hERG protect	KCC2 sec1	KCC2 bumet counter	KCC2 sec2	HEK counter1	KCC2 ouabain	HEK counter2
COc1ccc(C(C)=O)cc1CSc1nnc(-c2ccncc2)n1C	i	418	-0.64	10	i	-5	.	.	.	.	.	.
O=C(NC(=S)N1CCCC1)c1ccccc1	i	10	.	10	i	-5	.	.	.	.	.	.
Cc1cc(/C=C(/C#N)c2cccc(F)c2)c(C)n1-c1cccnc1	i	5	.	27	i	-7	.	.	.	.	.	.
CSCCC(NC(=O)c1ccc([N+](=O)[O-])cc1Cl)C(=O)OC(C)C(=O)NCc1ccco1 (configuration not stated)	i	-29	.	-9	i	-15	.	.	.	.	.	.
CCOc1ccc(C(Nc2cccnc2)c2cc(Cl)c3cccnc3c2O)cc1 (configuration not stated)	i	-5	5*	39	8*	-11	0.0089	0.014*	0.034	0.018*	?	0.01
O=C(NC(=S)NCc1ccco1)c1ccccc1	i	102	19*	4	i	-7	?	0.036*	0.035	0.015*	0.028	0.013*
N/C(=N\OC(=O)CCc1ccccc1)c1cccc(Br)c1	i	-4	.	-24	i	-8	.	.	.	.	.	.
CC(C)CC(=O)NC(NCC1CCCO1)C(Cl)(Cl)Cl (configuration not stated)	i	.	-0.77	17	i	-13	.	.	.	.	.	.
CCC(C)NC(=O)CSc1nc(-c2cccs2)cc(C(F)(F)F)n1 (configuration not stated)	i	306	2.9*	25	i	-1	0.0058	0.0044	0.03	0.0074	0.019	0.01
CC(C)Cn1c(N)cc(=O)n(C)c1=O	i	-7	0.67	17	i	-7	.	.	.	.	.	.
CC(C)C(=O)NC(=S)N1CCc2ccccc21	i	-19	5.2*	23	i	2	0.0067	0.021*	?	0.018*	0.028*	0.017*
COc1ccc(S(=O)CC(=O)Nc2ccc(Cl)cc2Cl)cc1 (configuration not stated)	i	-5	0.014	3	i	-12	.	.	.	.	.	.
CCOC(=O)Cc1csc(NC(=S)NC(=O)c2ccc(F)cc2)n1	8*	7	11*	3	i	1	0.0072	0.039*	0.041*	0.03*	0.046*	0.02*
CC1=NN(C(N)=S)C(=O)C1N=Nc1ccccc1 (configuration not stated)	i	-4	5.2*	15	i	-5	0.006	0.024*	0.029	?	?	0.012
Cc1ccccc1N(CC(=O)NCC1CCCO1)C(=O)CCC(=O)Nc1nccs1 (configuration not stated)	i	329	.	17	i	-3	.	.	.	.	.	.
CC(OC(=O)c1cc2sccc2n1C)C(=O)NCCc1ccccc1 (configuration not stated)	i	386	-5.6*	-6	i	-7	0.0087	?	?	0.0069	0.014*	0.011
CCn1c(SCC(=O)Nc2cc(C(C)(C)C)nn2-c2ccccc2)nnc1-c1cccs1	i	-1	-2.5	9	i	-8	.	.	.	.	.	.
CCOC(=O)c1cc2c(ccn2-c2ccc(F)cc2)n1CC(=O)NC(C)(C)C	i	22	-5.6*	22	i	-9	0.0065	0.0049	0.024*	0.0077	0.017*	0.012
O=C(Cn1cnc2ccccc2c1=O)Nc1nnc(SCc2ccccc2)s1	i	138	.	-41	i	-4	0.0089	0.0067	0.029	0.009*	0.021	?
CCCCN(CCO)c1ncnc2sc(-c3ccccc3)cc12	i	-2	.	-8	i	-5	.	.	.	.	.	.
Cn1c(=O)[nH]c(=O)c2c1nc(N1CCOCC1)n2CCCSc1ncccn1	i	-5	0.65	29	i	-7	.	.	.	.	.	.
COC(=O)[C@]1(C)N[C@H](c2ccc(SC3CCCCC3)c(OC)c2)[C@@H]2C(=O)N(C)C(=O)[C@@H]21	i	-8	.	32	i	-7	.	.	.	.	.	.
CCOC(=O)C1C2C=CC3(CN(CCc4ccccc4)C(=O)C13)O2 (configuration not stated)	i	-20	0.0043	30	i	2	.	.	.	.	.	.
O=C(CSc1nc2cc(Cl)ccc2s1)c1ccco1	i	34	13*	21	i	-7	0.025*	0.036*	0.043*	0.03*	0.036*	0.033*
CC(c1ccc(F)cc1)n1c(-c2cccs2)n[nH]c1=S (configuration not stated)	i	42	5.2*	5	i	2	0.0056	0.017*	0.032	0.014*	?	0.016*
Cc1ccc(C)c(S(=O)(=O)NC(CC(C)C)C(=O)O)c1 (configuration not stated)	i	36	5.6*	12	i	-14	0.019	?	0.031	0.0073	0.014	0.01
CN1CCN(C(=O)c2cc(COc3c(F)cccc3F)on2)CC1c1ccccc1 (configuration not stated)	i	10	-4*	8	i	-8	0.0071	0.0047	0.033	0.0067	0.015*	0.012
CCCc1oc2c(c(=O)c1CC)C(=O)CC(C)(C)C2	i	5	.	5	i	-19	0.016	0.0046	0.028	?	0.015	0.011
CCOc1cc(C2NN=C(c3ccccc3)S2)ccc1OCc1ccccc1Cl (configuration not stated)	i	16	6*	4	i	-13	0.0085	0.0045	0.031	0.0077	0.019	0.01
